Source: ChEMBL document CHEMBL4819008, “Design, synthesis, and evaluation of "dual-site"-binding diarylpyrimidines targeting both NNIBP and the NNRTI adjacent site of the HIV-1 reverse transcriptase” (Eur J Med Chem, 2021)

Experiments:
[1] = test system: Human immunodeficiency virus 1; experiment: Antiviral activity against wild type HIV1 NL4-3 infected in human TZM-bl cells assessed as reduction in viral infection measured after 1 day by luciferase reporter gene assay based luminiscence assay; assay type: functional, organism-based; conditions: Human immunodeficiency virus 1, NL4-3, TZM-bl, 24 h
Summary of the method: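 TZM-bl cells got a single-round infection with 800 TCID50 of NL4-3 at various compound concentrations, top concentration 100 ng/mL. Luminescence was read 1 day post-infection. EC50 is the concentration giving a 50% decrease in luciferase RLU versus control wells, determined in at least triplicate.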

[2] = Cytotoxicity against human TZM-bl cells assessed as reduction in cell viability measured after 1 day by CytoTox-Glo assay; assay type: cell-based
Summary of the method: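 TZM-bl cells were cultured 1 day with various compound concentrations, in parallel with the antiviral assay, top concentration 100 ng/mL. Viable cells were measured by CytoTox-Glo. CC50 is the concentration causing a 50% reduction in cell viability.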

[3] = Selectivity index, ratio of CC50 for human TZM-bl cells to EC50 for wild type HIV1 NL4-3 infected in human TZM-bl cells; assay type: toxicity, cell-based; conditions: read-out: Ratio CC50/EC50
Summary of the method: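 Selectivity index is CC50/EC50, with both values from the TZM-bl assays: NL4-3 single-round luciferase infection and CytoTox-Glo viability, each over 1 day.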

Structure (SMILES) | EC50 [1] [nM] | CC50 at 24 h [2] [nM] | selectivity ratio [3]
Cc1cc(C#N)cc(C)c1Oc1nc(Nc2ccc(C#N)cc2)ncc1/C=C/C(N)=O | 5.36 | > 243 | > 45
Cc1cc(C#N)cc(C)c1Oc1nc(Nc2ccc(C#N)cc2)ncc1/C=C/C(=O)NCC1CCN(S(C)(=O)=O)CC1 | 12.8 | > 171 | > 13
Cc1cc(C#N)cc(C)c1Oc1nc(Nc2ccc(C#N)cc2)ncc1/C=C/C(=O)N1CCN(S(=O)(=O)C(F)(F)F)CC1 | > 164 | > 164 | > 1
Cc1cc(C#N)cc(C)c1Oc1nc(Nc2ccc(C#N)cc2)ncc1/C=C/C(=O)N1CCN(C(=O)C(F)(F)F)CC1 | 13.7 | > 174 | > 13
Cc1cc(C#N)cc(C)c1Oc1nc(Nc2ccc(C#N)cc2)ncc1/C=C/C(=O)NC1CCN(S(C)(=O)=O)C1 (stereo not drawn) | 14.7 | > 179 | > 12
Cc1cc(C#N)cc(C)c1Oc1nc(Nc2ccc(C#N)cc2)ncc1/C=C/C(=O)N1CCOCC1 | 20 | > 208 | > 10
Cc1cc(C#N)cc(C)c1Oc1nc(Nc2ccc(C#N)cc2)ncc1/C=C/C(=O)NC1CCN(S(C)(=O)=O)CC1 | 14.2 | > 175 | > 12
CC(=O)N1CCN(C(=O)/C=C/c2cnc(Nc3ccc(C#N)cc3)nc2Oc2c(C)cc(C#N)cc2C)CC1 | 49.9 | > 192 | > 4
Cc1cc(C#N)cc(C)c1Oc1nc(Nc2ccc(C#N)cc2)ncc1/C=C/C(=O)NC1CCN(S(=O)(=O)C(F)(F)F)CC1 | > 160 | > 160 | > 1
Cc1cc(C#N)cc(C)c1Oc1nc(Nc2ccc(C#N)cc2)ncc1/C=C/C(=O)NCCc1c[nH]c2ccccc12 | 81.3 | > 180 | > 2
Cc1cc(C#N)cc(C)c1Oc1nc(Nc2ccc(C#N)cc2)ncc1/C=C/C(=O)NC1CC1 | 5.1 | > 221 | > 44
Cc1cc(C#N)cc(C)c1Oc1nc(Nc2ccc(C#N)cc2)ncc1/C=C/C(=O)NCC1CCN(S(C)(=O)=O)C1 (stereo not drawn) | 13.6 | > 175 | > 13
Cc1cc(C#N)cc(C)c1Oc1nc(Nc2ccc(C#N)cc2)ncc1/C=C/C(=O)NC1CCN(C(=O)C(F)(F)F)CC1 | > 170 | > 170 | > 1
Cc1cc(C#N)cc(C)c1Oc1nc(Nc2ccc(C#N)cc2)ncc1/C=C/C(=O)N1CCN(C=O)CC1 | 49.3 | > 197 | > 4
Cc1cc(C#N)cc(C)c1Oc1nc(Nc2ccc(C#N)cc2)ncc1/C=C/C(=O)N1CCN(S(C)(=O)=O)CC1 | 13.8 | > 179 | > 13
CCOC(=O)/C=C/c1cnc(Nc2ccc(C#N)cc2)nc1Oc1c(C)cc(C#N)cc1C | 18.7 | > 227 | > 12
